Results from different studies.
Compare with care: the assays were run in different laboratories.
Target: Protein kinase C zeta type (PRKCZ, Homo sapiens, UniProt Q05513)

`Cc1ccc(NC(=O)c2ccc(C)c(C(F)(F)F)c2)cc1C#Cc1nn(C2CCC(O)CC2)c2ncnc(N)c12` (stereo not drawn) has a remaining signal of 99% (cell-free assay; 10 µM).
With `CC/C(=N\NC(=O)NCc1cccc(O)c1)c1ccc(O)c(C)c1O` the inhibition was 11% (enzyme activity, inhibitor; 0.1 µM).
For `CCCOc1ccc(OC)c(F)c1C(=O)c1ccc(C(=O)N[C@@H]2CNC[C@H]2NC(=O)c2ccc3[nH]ncc3c2)cc1`, the remaining activity was 60% (enzyme activity, inhibitor; 10 µM).
`Cc1ccc(Nc2nccc(N(C)c3ccc4c(C)n(C)nc4c3)n2)cc1S(N)(=O)=O` gave an inhibition of -2% (enzyme activity, inhibitor; 10 µM).
The remaining activity of `CC(C)(O)[C@H]1CC[C@H](Nc2ccc3ncc(-c4cccc(C(F)(F)F)c4)n3n2)CC1` is reported as 98% (enzyme activity, inhibitor; 1 µM).
With `Cn1c2c(c3ccc(Cl)c(Cl)c31)C(C#N)C1(CCNCC1)NC2=O` (racemic) the ΔTm was 0.9 °C (thermal stability, DSF; 10 µM).
With `N#CCCc1ccc2c(c1)-c1[nH]c3ccc([N+](=O)[O-])cc3c1CC(=O)N2` the remaining signal was 83.4% (cell-free assay; 0.5 µM).
With `CCC1(CC)NC(=O)c2c(c3ccc(Cl)c(Cl)c3n2C)C1C#N` (stereo not drawn) the ΔTm was -0.4 °C (thermal stability, DSF; 10 µM).
`Nc1nc(NC2CCCCC2)sc1C(=O)c1ccccc1` has a remaining activity of 83% (enzyme activity, inhibitor; 10 µM).
The remaining activity of `Cn1c(=O)n(-c2ccc(C(C)(C)C#N)cc2)c2c3cc(-c4cnc5ccccc5c4)ccc3ncc21` is reported as 123% (enzyme activity, inhibitor; 10 µM).
For `c1ccc(CNc2nc(N3CCOc4ccccc43)nc3c2CCCC3)cc1`, the inhibition was 17.3% (target engagement in cells, inhibitor, chemoproteomics; 20 mM).
`CCN(CC)CCNC(=O)c1c(C)[nH]c(/C=C2\C(=O)Nc3ccc(F)cc32)c1C` gave an inhibition of -2% (enzyme activity, inhibitor; 10 µM).
`O=C(Nc1cnn(-c2csc(C(=O)NC3COC3)c2)c1)Nc1ccccc1Cl` has a remaining activity of 105% (enzyme activity, inhibitor; 5 µM).
With `Cc1cnc(NC2CCOCC2)nc1-n1cnc(C(=O)NC(CN)c2cc(F)cc(Cl)c2)c1` (stereo not drawn) the remaining activity was 106% (enzyme activity, inhibitor, radiometric; 1 µM).
`COc1cc(Cl)c(C(=O)N[C@@H](CN[C@H]2CC[C@@H](N)CC2)Cc2ccc(C#N)cc2)cc1-c1ccc(CN[C@H](C)c2ccc(C)cc2)o1` has a remaining activity of 91% (enzyme activity, inhibitor; 1 µM).
The ΔTm of `Cn1c2c(c3ccccc31)C(C#N)C(C)(C)NC2=O` (stereo not drawn) is reported as -0.3 °C (thermal stability, DSF; 10 µM).
For `Cc1ccc(-n2nc(C(C)(C)C)cc2NC(=O)Nc2ccc(OCCN3CCOCC3)c3ccccc23)cc1`, the inhibition was -3% (enzyme activity, inhibitor; 10 µM).
For `CN(c1ncccc1CNc1nc(Nc2ccc3c(c2)CC(=O)N3)ncc1C(F)(F)F)S(C)(=O)=O`, the inhibition was 0% (enzyme activity, inhibitor; 1 µM).
